From ChEMBL document CHEMBL4251698, “Mitigating the Metabolic Liability of Carbonyl Reduction: Novel Calpain Inhibitors with P1' Extension” (ACS Med Chem Lett, 2018)

Assays:
[1] = molecular target: T1, Calpain-1 catalytic subunit (Homo sapiens, UniProt P07384); assay: Inhibition of human erythrocyte calpain 1 using Suc-Leu-Tyr-AMC as substrate by fluorescence assay
T1 sequence (P07384 whole entry): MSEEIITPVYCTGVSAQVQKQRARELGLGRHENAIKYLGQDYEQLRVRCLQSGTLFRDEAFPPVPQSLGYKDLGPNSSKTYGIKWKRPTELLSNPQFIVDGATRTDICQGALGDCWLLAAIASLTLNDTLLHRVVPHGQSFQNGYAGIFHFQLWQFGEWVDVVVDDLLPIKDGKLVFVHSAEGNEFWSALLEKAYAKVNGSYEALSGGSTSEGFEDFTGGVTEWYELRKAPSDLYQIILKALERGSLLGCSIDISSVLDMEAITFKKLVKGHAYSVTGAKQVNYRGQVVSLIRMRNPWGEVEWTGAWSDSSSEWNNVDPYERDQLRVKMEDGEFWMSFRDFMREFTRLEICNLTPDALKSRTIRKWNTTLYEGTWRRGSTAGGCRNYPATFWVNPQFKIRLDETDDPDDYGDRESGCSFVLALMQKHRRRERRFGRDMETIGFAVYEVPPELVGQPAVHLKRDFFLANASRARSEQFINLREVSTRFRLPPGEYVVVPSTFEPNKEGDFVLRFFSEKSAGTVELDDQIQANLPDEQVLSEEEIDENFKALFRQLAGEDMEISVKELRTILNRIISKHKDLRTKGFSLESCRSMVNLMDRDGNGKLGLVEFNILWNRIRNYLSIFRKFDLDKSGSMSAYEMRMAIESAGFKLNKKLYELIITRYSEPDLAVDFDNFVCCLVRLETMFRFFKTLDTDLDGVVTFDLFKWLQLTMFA

[2] = Inhibition of calpain in rat hippocampal slices assessed as reduction in NMDA-induced intracellular spectrin cleavage; format: cell-based
Method in brief: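 Rat hippocampal slice cultures were challenged with NMDA. The read-out was prevention of intracellular spectrin cleavage, and IC50 values were derived.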

[3] = Intrinsic clearance in cynomolgus monkey liver cytosol at 0.5 uM measured after 15 mins in presence of NADPH by spectrometric method; format: ADME, subcellular, Macaca fascicularis; conditions: read-out: CLH
Method in brief: (§1)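 Test compound incubated with monkey or human liver cytosol and percent parent lost over time followed. Intrinsic clearance calculated from this depletion, in µL/min/mg; ranges adjusted to hepatic plasma flow of the species.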

[4] = Intrinsic clearance in human liver cytosol at 0.5 uM measured after 15 mins in presence of NADPH by spectrometric method; format: ADME, subcellular; conditions: read-out: CLH; method in brief: as §1
[5] = Clearance in rat hepatocytes; format: ADME, cell-based, Hepatocyte
[6] = Clearance in human hepatocytes; format: ADME, cell-based, Hepatocyte

Row | Compound | Ki [1] [nM] | further results
1 | N#CCNC(=O)C(=O)C(Cc1ccccc1)NC(=O)c1cccnc1-n1ccc(-c2ccccc2)n1 (stereo not given) | 950 | –
2 | CC(C)NC(=O)C(=O)C(Cc1ccccc1)NC(=O)c1cccnc1-n1ccc(-c2ccccc2)n1 (stereo not given) | 2600 | –
3 | O=C(NCc1ccccc1)C(=O)C(Cc1ccccc1)NC(=O)c1cccnc1-n1ccc(-c2ccccc2)n1 (stereo not given) | 110 | –
4 | O=C(NOCCN1CCOCC1)C(=O)C(Cc1ccccc1)NC(=O)c1cccnc1-n1ccc(-c2ccccc2)n1 (stereo not given) | 265 | –
5 | O=C(NOC1CCC1)C(=O)C(Cc1ccccc1)NC(=O)c1cccnc1-n1ccc(-c2ccccc2)n1 (stereo not given) | 150 | –
6 | O=C(NOC1CCCC1)C(=O)C(Cc1ccccc1)NC(=O)c1cccnc1-n1ccc(-c2ccccc2)n1 (stereo not given) | 120 | –
7 | CC(C)ONC(=O)C(=O)C(Cc1ccccc1)NC(=O)c1cccnc1-n1ccc(-c2ccccc2)n1 (stereo not given) | 220 | –
8 | CC1(NC(=O)C(=O)C(Cc2ccccc2)NC(=O)c2cccnc2-n2ccc(-c3ccccc3)n2)CC1 (stereo not given) | > 5000 | –
9 | O=C(NC1CCC1)C(=O)C(Cc1ccccc1)NC(=O)c1cccnc1-n1ccc(-c2ccccc2)n1 (stereo not given) | 490 | –
10 | O=C(NC1CC1)C(=O)C(Cc1ccccc1)NC(=O)c1cccnc1-n1ccc(-c2ccccc2)n1 (stereo not given) | 205 | IC50 [2]: 750 nM
11 | C=CCNC(=O)C(=O)C(Cc1ccccc1)NC(=O)c1cccnc1-n1ccc(-c2ccccc2)n1 (stereo not given) | 470 | –
12 | O=C(NCC1CC1)C(=O)C(Cc1ccccc1)NC(=O)c1cccnc1-n1ccc(-c2ccccc2)n1 (stereo not given) | 550 | –
13 | O=C(NC1CCCC1)C(=O)C(Cc1ccccc1)NC(=O)c1cccnc1-n1ccc(-c2ccccc2)n1 (stereo not given) | 1350 | –
14 | O=C(NCc1nc2ccccc2o1)C(=O)C(Cc1ccccc1)NC(=O)c1cccnc1-n1ccc(-c2ccccc2)n1 (stereo not given) | 210 | –
15 | O=C(NCCc1ccccc1)C(=O)C(Cc1ccccc1)NC(=O)c1cccnc1-n1ccc(-c2ccccc2)n1 (stereo not given) | 330 | –

More lines, main results first:

Row | Ki [1] [nM] | Compound | further results
16 | 120 | CONC(=O)C(=O)C(Cc1ccccc1)NC(=O)c1cccnc1-n1ccc(-c2ccccc2)n1 (stereo not given) | IC50 [2]: 2150 nM
17 | 690 | CCNC(=O)C(=O)C(Cc1ccccc1)NC(=O)c1cccnc1-n1ccc(-c2ccccc2)n1 (stereo not given) | –
18 | 185 | C=CCONC(=O)C(=O)C(Cc1ccccc1)NC(=O)c1cccnc1-n1ccc(-c2ccccc2)n1 (stereo not given) | –
19 | 1060 | CN(C)CCONC(=O)C(=O)C(Cc1ccccc1)NC(=O)c1cccnc1-n1ccc(-c2ccccc2)n1 (stereo not given) | –
20 | 90 | O=C(NOCC1CC1)C(=O)C(Cc1ccccc1)NC(=O)c1cccnc1-n1ccc(-c2ccccc2)n1 (stereo not given) | –
21 | 75 | CCCONC(=O)C(=O)C(Cc1ccccc1)NC(=O)c1cccnc1-n1ccc(-c2ccccc2)n1 (stereo not given) | –
22 | 480 | CCCNC(=O)C(=O)C(Cc1ccccc1)NC(=O)c1cccnc1-n1ccc(-c2ccccc2)n1 (stereo not given) | –
23 | 110 | CCONC(=O)C(=O)C(Cc1ccccc1)NC(=O)c1cccnc1-n1ccc(-c2ccccc2)n1 (stereo not given) | microsomal CLint at […], 0.5 µM [3]: < 1 µL/min/mg; microsomal CLint at […], 0.5 µM [4]: < 1 µL/min/mg; CLH [5]: 32 µL/min/mg; CLH [6]: 10 µL/min/mg
24 | 380 | CNC(=O)C(=O)C(Cc1ccccc1)NC(=O)c1cccnc1-n1ccc(-c2ccccc2)n1 (stereo not given) | –
